# Data taken from ChEMBL document CHEMBL4251567 (Eur J Med Chem, 2018).
# What was measured:
# Histone deacetylase = assay: Inhibition of HDAC in human HeLa-S3 cell lysates preincubated for 15 mins followed by HDAC-Glo substrate addition measured after 35 mins by fluorimetric method; format: protein assay
# [1] = target: Histone deacetylase 3 (Homo sapiens) (UniProt O15379); assay: Inhibition of HDAC3 in human HeLa-S3 cell lysates assessed as remaining activity at 4 x 10^-5 M preincubated for 15 mins followed by HDAC-Glo substrate addition measured after 30 to 40 mins by […] relative to control
# Procedure, shortened: (§1)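 Antibody-capture (ELISA-type) assay: HDAC antibody coated in carbonate/bicarbonate buffer pH 9.4, wells blocked with 5% milk in TBST. HeLa-S3 lysate added at 1 mg/mL for HDAC3, 1 h at 4 °C, then washed. Inhibitor in DMSO preincubated 15 min at RT in HDAC-Glo buffer. HDAC-Glo reagent added, luminescence read after 30-40 min. Concentrations are final. Background = no-antibody well; activity given as % of DMSO control.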
# [2] = target: Histone deacetylase 1 (Homo sapiens) (UniProt Q13547); assay: Inhibition of HDAC1 in human HeLa-S3 cell lysates assessed as remaining activity at 2 x 10^-5 M preincubated for 15 mins followed by HDAC-Glo substrate addition measured after 30 to 40 mins by […] relative to control
# Procedure, shortened: (§2)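 HDAC1 was captured from HeLa-S3 lysate (100 μg/mL) onto wells precoated with anti-HDAC1 antibody (10 μg/mL, carbonate buffer pH 9.4) and milk-blocked, 1 h at 4 °C, then washed. Inhibitor in DMSO was added in HDAC-Glo buffer for 15 min at room temperature. HDAC-Glo reagent was added and luminescence read after 30-40 min. Concentrations are final. No-antibody background subtracted; % of DMSO control.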
# [3] = target: Histone deacetylase 3 (Homo sapiens) (UniProt O15379); assay: Inhibition of HDAC3 in human HeLa-S3 cell lysates assessed as remaining activity at 2 x 10^-5 M preincubated for 15 mins followed by HDAC-Glo substrate addition measured after 30 to 40 mins by […] relative to control; procedure, shortened: as §1
# [4] = target: Histone deacetylase 2 (Homo sapiens) (UniProt Q92769); assay: Inhibition of HDAC2 in human HeLa-S3 cell lysates assessed as remaining activity at 8 x 10^-5 M preincubated for 15 mins followed by HDAC-Glo substrate addition measured after 30 to 40 mins by […] relative to control
# Procedure, shortened: (§3)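 Same antibody-capture format as the other class I isoforms. HeLa-S3 lysate added at 100 μg/mL for HDAC1 and HDAC2, 1 h at 4 °C, then washed. Inhibitor in DMSO preincubated 15 min at RT; HDAC-Glo reagent added and luminescence read after 30-40 min. Concentrations are final. Signal corrected against a well without antibody; activity expressed as % of DMSO control.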
# [5] = target: Histone deacetylase 1 (Homo sapiens) (UniProt Q13547); assay: Inhibition of HDAC1 in human HeLa-S3 cell lysates assessed as remaining activity at 1.6 x 10^-4 M preincubated for 15 mins followed by HDAC-Glo substrate addition measured after 30 to 40 mins by […] relative to control; procedure, shortened: as §2
# [6] = target: Histone deacetylase 1 (Homo sapiens) (UniProt Q13547); assay: Inhibition of HDAC1 in human HeLa-S3 cell lysates assessed as remaining activity at 1 x 10^-5 M preincubated for 15 mins followed by HDAC-Glo substrate addition measured after 30 to 40 mins by fluorimetric method relative to control; procedure, shortened: as §2
# U-937 [7] = assay: Cytotoxicity against human U937 cells assessed as cell viability at 4 x 10^-6 M after 44 hrs by MTT assay relative to control; format: functional; conditions: U-937, 44 h, read-out: Activity
# [8] = target: Histone deacetylase 3 (Homo sapiens) (UniProt O15379); assay: Inhibition of HDAC3 in human HeLa-S3 cell lysates assessed as remaining activity at 1.6 x 10^-4 M preincubated for 15 mins followed by HDAC-Glo substrate addition measured after 30 to 40 mins by […] relative to control; procedure, shortened: as §1
# U-937 [9] = assay: Cytotoxicity against human U937 cells assessed as cell viability at 8 x 10^-6 M after 44 hrs by MTT assay relative to control; format: functional; conditions: U-937, 44 h, read-out: Activity
# [10] = target: Histone deacetylase 1 (Homo sapiens) (UniProt Q13547); assay: Inhibition of HDAC1 in human HeLa-S3 cell lysates assessed as remaining activity at 8 x 10^-5 M preincubated for 15 mins followed by HDAC-Glo substrate addition measured after 30 to 40 mins by […] relative to control
# [11] = target: Histone deacetylase 2 (Homo sapiens) (UniProt Q92769); assay: Inhibition of HDAC2 in human HeLa-S3 cell lysates assessed as remaining activity at 2 x 10^-5 M preincubated for 15 mins followed by HDAC-Glo substrate addition measured after 30 to 40 mins by fluorimetric method relative to control; procedure, shortened: as §3
# [12] = target: Histone deacetylase 3 (Homo sapiens) (UniProt O15379); assay: Inhibition of HDAC3 in human HeLa-S3 cell lysates assessed as remaining activity at 8 x 10^-5 M preincubated for 15 mins followed by HDAC-Glo substrate addition measured after 30 to 40 mins by […] relative to control; procedure, shortened: as §1
# [13] = target: Histone deacetylase 1 (Homo sapiens) (UniProt Q13547); assay: Inhibition of HDAC1 in human HeLa-S3 cell lysates assessed as remaining activity at 4 x 10^-5 M preincubated for 15 mins followed by HDAC-Glo substrate addition measured after 30 to 40 mins by […] relative to control; procedure, shortened: as §2
# U-937 [14] = assay: Cytotoxicity against human U937 cells assessed as cell viability at 2 x 10^-6 M after 44 hrs by MTT assay relative to control; format: functional; conditions: U-937, 44 h, read-out: Activity
# [15] = target: Histone deacetylase 2 (Homo sapiens) (UniProt Q92769); assay: Inhibition of HDAC2 in human HeLa-S3 cell lysates assessed as remaining activity at 4 x 10^-5 M preincubated for 15 mins followed by HDAC-Glo substrate addition measured after 30 to 40 mins by […] relative to control; procedure, shortened: as §3
# [16] = target: Histone deacetylase 2 (Homo sapiens) (UniProt Q92769); assay: Inhibition of HDAC2 in human HeLa-S3 cell lysates assessed as remaining activity at 1.6 x 10^-4 M preincubated for 15 mins followed by HDAC-Glo substrate addition measured after 30 to 40 mins by […] relative to control; procedure, shortened: as §3
# [17] = target: Histone deacetylase 3 (Homo sapiens) (UniProt O15379); assay: Inhibition of HDAC3 in human HeLa-S3 cell lysates assessed as remaining activity at 1 x 10^-5 M preincubated for 15 mins followed by HDAC-Glo substrate addition measured after 30 to 40 mins by […] relative to control; procedure, shortened: as §1
# Histone deacetylase 3 (Homo sapiens), sequence (O15379 whole entry): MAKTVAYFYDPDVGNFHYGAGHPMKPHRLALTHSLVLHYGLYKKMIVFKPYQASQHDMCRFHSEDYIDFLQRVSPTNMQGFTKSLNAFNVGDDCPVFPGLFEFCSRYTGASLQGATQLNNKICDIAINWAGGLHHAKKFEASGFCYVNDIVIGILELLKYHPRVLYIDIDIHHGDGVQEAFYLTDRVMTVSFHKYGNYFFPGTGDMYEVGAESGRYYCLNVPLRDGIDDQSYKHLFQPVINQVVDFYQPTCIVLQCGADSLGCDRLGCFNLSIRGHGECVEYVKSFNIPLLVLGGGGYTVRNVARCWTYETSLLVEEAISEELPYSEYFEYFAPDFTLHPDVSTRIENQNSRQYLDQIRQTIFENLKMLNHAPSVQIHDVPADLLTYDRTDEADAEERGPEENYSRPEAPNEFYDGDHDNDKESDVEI
# Histone deacetylase 1 (Homo sapiens), sequence (Q13547 whole entry): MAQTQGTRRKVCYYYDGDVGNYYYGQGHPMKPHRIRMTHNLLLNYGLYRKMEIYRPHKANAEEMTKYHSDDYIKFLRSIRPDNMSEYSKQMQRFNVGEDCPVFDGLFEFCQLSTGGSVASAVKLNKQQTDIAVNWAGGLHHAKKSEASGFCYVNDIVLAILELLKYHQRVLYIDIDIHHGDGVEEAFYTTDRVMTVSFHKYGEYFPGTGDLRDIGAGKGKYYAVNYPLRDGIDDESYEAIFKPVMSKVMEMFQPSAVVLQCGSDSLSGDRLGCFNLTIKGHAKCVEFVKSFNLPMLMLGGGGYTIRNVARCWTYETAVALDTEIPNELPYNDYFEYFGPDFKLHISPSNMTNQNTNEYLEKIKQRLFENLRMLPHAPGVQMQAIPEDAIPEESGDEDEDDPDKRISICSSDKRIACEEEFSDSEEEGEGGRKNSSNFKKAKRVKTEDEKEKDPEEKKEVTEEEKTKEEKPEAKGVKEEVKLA
# Histone deacetylase 2 (Homo sapiens), sequence (Q92769 whole entry, canonical isoform): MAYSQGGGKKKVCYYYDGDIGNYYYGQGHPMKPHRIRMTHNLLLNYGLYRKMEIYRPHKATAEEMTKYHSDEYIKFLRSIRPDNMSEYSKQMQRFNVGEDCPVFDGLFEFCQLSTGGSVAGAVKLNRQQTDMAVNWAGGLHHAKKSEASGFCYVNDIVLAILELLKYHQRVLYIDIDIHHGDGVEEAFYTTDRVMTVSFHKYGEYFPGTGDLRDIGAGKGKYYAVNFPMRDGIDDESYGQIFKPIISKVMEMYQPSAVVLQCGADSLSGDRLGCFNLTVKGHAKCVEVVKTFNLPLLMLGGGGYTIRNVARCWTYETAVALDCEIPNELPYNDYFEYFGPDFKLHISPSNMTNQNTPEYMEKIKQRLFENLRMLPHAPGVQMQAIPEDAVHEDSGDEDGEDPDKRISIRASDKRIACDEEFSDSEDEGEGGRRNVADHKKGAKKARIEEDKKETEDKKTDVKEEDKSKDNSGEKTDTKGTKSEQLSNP
IC50 (Histone deacetylase) [µM],Activity [1] [%],Activity [2] [%],Activity [3] [%],Activity [4] [%],Activity [5] [%],Activity [6] [%],Activity [8] [%],Activity [10] [%],Activity [11] [%],Activity [12] [%],Activity [13] [%],Activity [15] [%],Activity [16] [%],Activity [17] [%],SMILES,viability at 4 µM (U-937 [7]) [%],viability at 8 µM (U-937 [9]) [%],viability at 2 µM (U-937 [14]) [%]
14,–,–,–,–,–,–,–,–,–,–,–,–,–,–,CCC(CCCC(=O)Nc1ccccc1)CCC(=O)NO (stereo unspecified),–,–,–
60,42,67,56,31,13,83,5,26,73,25,46,46,16,88,CCCCCCC(CCCC(=O)Nc1ccccc1)CCC(=O)NO (stereo unspecified),108,102,106
62,55,58,63,27,16,75,19,27,60,33,44,47,20,87,O=C(CCC(CCCC(=O)Nc1ccccc1)Cc1ccccc1)NO (racemic),74,80,80
–,48,68,67,37,17,84,15,32,74,33,50,56,22,76,O=C(CC[C@H](CCCC(=O)Nc1ccccc1)Cc1ccccc1)NO,–,–,–
